Active and inactive are the calls of the source. The rule behind the calls is not given here.
Tests used:
PANC-1 [1] = experiment: Antiproliferative activity against human PANC1 cells assessed as reduction in cell viability incubated for 72 hrs by MTT assay; format: functional, cell-based
In short: (§1)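 PDAC cells grown in DMEM or RPMI1640 with 10% FBS and penicillin/streptomycin at 37 °C, 5% CO2. Plated in triplicate, then treated with a concentration series for 72 h. Viability read by MTT. IC50 calculated from dose-response curves.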

[2] = target: T1, NAD-dependent protein deacylase sirtuin-6 (Homo sapiens, UniProt Q8N6T7); experiment: In-vivo activation of SIRT6 in BALB/c nude mouse xenografted with human PANC1 cells assessed as reduction in H3K9Ac expression at 150 mg/kg/day, po for 30 days by IHC analysis; format: functional, organism-based; conditions: PANC-1
T1 sequence (Q8N6T7 whole entry): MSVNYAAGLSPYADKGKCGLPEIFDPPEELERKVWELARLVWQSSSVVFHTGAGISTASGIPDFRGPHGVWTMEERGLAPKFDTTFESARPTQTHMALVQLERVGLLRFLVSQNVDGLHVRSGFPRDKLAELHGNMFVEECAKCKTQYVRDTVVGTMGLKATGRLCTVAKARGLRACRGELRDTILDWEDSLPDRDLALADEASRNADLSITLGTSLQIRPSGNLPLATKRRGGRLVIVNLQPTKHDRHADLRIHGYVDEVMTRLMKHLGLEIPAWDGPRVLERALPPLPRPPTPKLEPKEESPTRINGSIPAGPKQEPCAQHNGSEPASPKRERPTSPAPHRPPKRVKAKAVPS
In short: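 Female BALB/c nude mice (6–8 weeks) bearing subcutaneous PANC-1 xenografts (5×10⁶–1×10⁷ cells, right flank), randomised at 130–150 mm³ tumours; oral dosing daily for 30 days versus vehicle (n=6). Tumour tissue stained by immunohistochemistry.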

[3] = target: T1, NAD-dependent protein deacylase sirtuin-6; experiment: […] in human BxPC3 cells assessed as reduction in H3K56ac levels incubated for 72 hrs by Western blot analysis; format: cell-based; conditions: BXPC-3
In short: (§2)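 Cells incubated 72 h with various compound concentrations; whole-cell RIPA lysates with protease inhibitors, BCA-normalised, separated on 12% SDS-PAGE, transferred to PVDF, blocked in 5% milk or BSA. Probed 10 h at 4 °C with antibodies to SIRT6, acetyl-H3K9/K18/K56, total H3, Lin28b, Myc, IGF2BP3, β-actin; HRP secondary, chemiluminescent detection.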

BXPC-3 [4] = experiment: Induction of apoptosis in human BxPC3 cells incubated for 48 hrs by propidium iodide and Annexin V-FITC staining based flow cytometry; format: functional, cell-based
In short: (§3)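 PANC-1 and BXPC-3 cells seeded in 6-well plates and treated with a concentration series for 48 h. Stained with Annexin V-FITC and propidium iodide for 10 min in the dark. Annexin V+ populations measured by flow cytometry.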

BXPC-3 [5] = experiment: Antiproliferative activity against human BxPC3 cells assessed as reduction in cell viability incubated for 72 hrs by MTT assay; format: functional, cell-based; in short: as §1
[6] = target: T1, NAD-dependent protein deacylase sirtuin-6; experiment: Binding affinity to SIRT6 in human PANC1 cells assessed as protection of SIRT6 protein from temperature-dependent degradation at 25 uM incubated for 72 hrs by CETSA; format: cell-based; conditions: PANC-1
In short: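 Cells treated with compound (25 μM) or DMSO for 72 h, washed, resuspended in PBS with protease inhibitor cocktail, split into aliquots heated 3 min at a temperature gradient. Lysed by three freeze–thaw cycles, centrifuged at 4 °C for 15 min; soluble SIRT6 in supernatant detected by western blot. Triplicate.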

[7] = target: T1, NAD-dependent protein deacylase sirtuin-6; experiment: Activation of N-terminal his-tagged human SIRT6 expressed in Escherichia coli M15 [pREP4] assessed as increase in peptide demyristoylation incubated for 120 mins using Ac-EALPKK(Myr)-AMC substrate by HPLC analysis
In short: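 SIRT6 (10 μM) incubated with 100 μM Ac-EALPKK(Myr)-AMC, 3 mM NAD⁺ in assay buffer, with DMSO or 25 μM compound, 37 °C for 2 h. Quenched with 100 mM HCl/160 mM acetic acid at 37 °C for 30 min, centrifuged, supernatant analysed by reverse-phase C18 HPLC, water/acetonitrile with 0.1% TFA.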

[8] = AUC (0 to t) in Sprague-Dawley rat at 2 mg/kg, iv after 0.25 to 24 hrs by LC-MS/MS analysis; format: ADME, organism-based; conditions: in vivo
In short: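 Male Sprague-Dawley rats, 6-8 weeks old. Dosing solution of 10 (PO) or 2 (IV) mg/mL in 5% DMSO, 10% Solutol and 85% saline, pH 7. Blood taken by cardiac puncture at 0.083–24 h (PO) or 0.25–24 h (IV). Plasma levels measured by LC-MS/MS. Values are mean ± SD, n = 3.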

[9] = target: T1, NAD-dependent protein deacylase sirtuin-6; experiment: […] in human BxPC3 cells assessed as reduction in Lin28b expression levels at 25 uM incubated for 72 hrs by Western blot analysis; format: cell-based; conditions: BXPC-3; in short: as §2
ASPC1 = experiment: Antiproliferative activity against human AsPC1 cells assessed as reduction in cell viability incubated for 72 hrs by MTT assay; format: functional, cell-based; in short: as §1
[10] = Toxicity in BALB/c nude mouse xenografted with human PANC1 cells assessed as induction of toxicity symptoms at 100 to 150 mg/kg/day, po for 30 days; format: organism-based, PANC-1; conditions: in vivo, 720 h
In short: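 Female BALB/c nude mice, 6–8 weeks old, received 5×10⁶–1×10⁷ PANC-1 cells subcutaneously in the right flank. Once tumors reached 130–150 mm³, mice were randomized (n = 6) to vehicle or 100 or 150 mg/kg/d given orally for 30 days. Body weight and toxicity were monitored against the vehicle group.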

PANC-1 [11] = experiment: Induction of apoptosis in human PANC1 cells incubated for 48 hrs by propidium iodide and Annexin V-FITC staining based flow cytometry; format: functional, cell-based; in short: as §3
[12] = target: NAD-dependent protein deacetylase sirtuin-1 (Homo sapiens, UniProt Q96EB6); experiment: Inhibition of SIRT1 (unknown origin) by FDL assay
Sequence of NAD-dependent protein deacetylase sirtuin-1 (Q96EB6 whole entry): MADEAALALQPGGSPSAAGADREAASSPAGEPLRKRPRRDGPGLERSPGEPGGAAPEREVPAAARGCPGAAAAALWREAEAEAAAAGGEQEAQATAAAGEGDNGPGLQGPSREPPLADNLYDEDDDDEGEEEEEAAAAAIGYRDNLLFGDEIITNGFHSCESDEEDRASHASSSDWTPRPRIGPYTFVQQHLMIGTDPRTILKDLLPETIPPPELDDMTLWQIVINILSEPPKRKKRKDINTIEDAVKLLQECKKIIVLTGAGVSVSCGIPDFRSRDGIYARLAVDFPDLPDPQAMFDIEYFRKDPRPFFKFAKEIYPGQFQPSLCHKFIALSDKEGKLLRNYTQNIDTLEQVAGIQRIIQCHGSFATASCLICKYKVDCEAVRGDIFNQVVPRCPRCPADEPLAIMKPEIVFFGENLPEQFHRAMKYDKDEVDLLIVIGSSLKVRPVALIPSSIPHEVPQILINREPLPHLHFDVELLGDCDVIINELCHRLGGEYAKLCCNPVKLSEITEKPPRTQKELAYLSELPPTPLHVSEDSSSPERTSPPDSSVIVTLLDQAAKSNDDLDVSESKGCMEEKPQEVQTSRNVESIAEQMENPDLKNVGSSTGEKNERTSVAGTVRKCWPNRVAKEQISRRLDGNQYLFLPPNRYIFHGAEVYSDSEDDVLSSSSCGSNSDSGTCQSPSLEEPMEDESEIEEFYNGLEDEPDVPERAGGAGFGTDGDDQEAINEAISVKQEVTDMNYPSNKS
In short: (§4)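 Selectivity testing by FDL assay at concentrations up to 200 µM. SIRT1-2 assays run by an outside contract provider. Values reported as IC50.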

PANC-1 [13] = experiment: Antiproliferative activity against human PANC1 cells at 3.3 to 10 uM incubated for 24 hrs by EdU incorporation assay; format: functional, cell-based
In short: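 Cells seeded per well at 8000 (BXPC-3) or 4600 (PANC-1), then treated with a concentration series for 24 h. EdU incorporation detected with an EdU-Apollo kit, with Hoechst counterstain. EdU-positive cells counted by high-content imaging across 10 fields.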

[14] = target: T1, NAD-dependent protein deacylase sirtuin-6; experiment: Activation of N-terminal his-tagged human SIRT6 expressed in Escherichia coli M15 [pREP4] assessed as increase in peptide demyristoylation at 20 uM incubated for 120 mins using Ac-EALPKK(Myr)-AMC substrate by FDL assay relative to control
In short: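 Demyristoylation: 1 µM recombinant SIRT6 preincubated with compound for 20 min at 37 °C in 50 mM Tris-HCl pH 8.0, BSA 1 mg/mL, 1 mM DTT, with 10 µM Ac-EALPKK(Myr)-AMC. Started with 1 mM NAD and run 120 min at 37 °C. Developed 120 min at 37 °C with 5 mg/mL trypsin/8 mM nicotinamide. Fluorescence read. Mean ± s.d., triplicate wells, three independent experiments.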

Histone deacetylase 5 = Histone deacetylase 5 (Homo sapiens, UniProt Q9UQL6); experiment: Inhibition of HDAC5 (unknown origin) by FDL assay; in short: as §4
Sequence of Histone deacetylase 5 (Q9UQL6 whole entry): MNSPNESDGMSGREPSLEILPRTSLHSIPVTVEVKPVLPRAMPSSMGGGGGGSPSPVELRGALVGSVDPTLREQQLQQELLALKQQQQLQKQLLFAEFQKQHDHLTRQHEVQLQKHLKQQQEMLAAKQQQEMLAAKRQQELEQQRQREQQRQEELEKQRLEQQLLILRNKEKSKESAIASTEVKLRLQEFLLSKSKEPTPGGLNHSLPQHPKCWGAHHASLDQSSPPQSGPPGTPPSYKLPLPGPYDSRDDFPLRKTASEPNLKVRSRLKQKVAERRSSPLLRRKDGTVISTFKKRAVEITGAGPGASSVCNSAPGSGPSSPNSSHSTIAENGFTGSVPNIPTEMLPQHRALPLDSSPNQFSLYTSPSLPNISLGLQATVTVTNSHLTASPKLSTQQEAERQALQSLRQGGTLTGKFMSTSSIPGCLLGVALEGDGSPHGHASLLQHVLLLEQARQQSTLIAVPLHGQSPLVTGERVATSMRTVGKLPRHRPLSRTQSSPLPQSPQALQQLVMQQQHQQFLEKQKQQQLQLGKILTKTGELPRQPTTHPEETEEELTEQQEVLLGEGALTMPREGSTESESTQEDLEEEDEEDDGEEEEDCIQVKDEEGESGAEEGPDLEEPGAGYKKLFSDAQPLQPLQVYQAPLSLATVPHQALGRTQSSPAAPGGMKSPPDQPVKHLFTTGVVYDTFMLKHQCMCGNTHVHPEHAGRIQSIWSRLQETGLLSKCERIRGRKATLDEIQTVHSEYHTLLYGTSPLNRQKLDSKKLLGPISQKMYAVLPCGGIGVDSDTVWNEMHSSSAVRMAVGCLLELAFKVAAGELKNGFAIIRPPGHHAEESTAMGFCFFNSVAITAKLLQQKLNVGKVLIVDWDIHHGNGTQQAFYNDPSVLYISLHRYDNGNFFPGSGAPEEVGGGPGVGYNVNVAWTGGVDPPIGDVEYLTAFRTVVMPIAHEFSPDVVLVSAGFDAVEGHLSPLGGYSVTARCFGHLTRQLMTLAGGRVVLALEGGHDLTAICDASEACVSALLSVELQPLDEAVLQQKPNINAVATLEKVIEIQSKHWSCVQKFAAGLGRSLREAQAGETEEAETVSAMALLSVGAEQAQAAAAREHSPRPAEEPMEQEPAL

[15] = target: T1, NAD-dependent protein deacylase sirtuin-6; experiment: Binding affinity to N-terminal his-tagged human SIRT6 expressed in Escherichia coli M15 [pREP4] by SPR assay
Histone deacetylase 8 = Histone deacetylase 8 (Homo sapiens, UniProt Q9BY41); experiment: Inhibition of HDAC8 (unknown origin) by FDL assay; in short: as §4
Sequence of Histone deacetylase 8 (Q9BY41 whole entry): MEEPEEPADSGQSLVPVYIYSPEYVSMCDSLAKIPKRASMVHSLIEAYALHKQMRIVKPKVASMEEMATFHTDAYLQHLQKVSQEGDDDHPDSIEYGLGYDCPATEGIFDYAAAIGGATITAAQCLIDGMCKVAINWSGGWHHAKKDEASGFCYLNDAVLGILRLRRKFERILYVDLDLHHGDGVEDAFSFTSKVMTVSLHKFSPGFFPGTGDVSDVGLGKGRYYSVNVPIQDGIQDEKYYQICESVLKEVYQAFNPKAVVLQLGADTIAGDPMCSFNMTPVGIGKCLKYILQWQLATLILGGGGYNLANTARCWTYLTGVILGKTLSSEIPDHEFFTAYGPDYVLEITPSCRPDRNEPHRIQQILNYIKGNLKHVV

PANC-1 [16] = experiment: Antitumor activity against human PANC1 cells xenografted in BALB/c nude mouse assessed as inhibition of tumor cell proliferation by measuring reduction in Ki67+ cells at 150 mg/kg/day, po for 30 days by IHC analysis; format: functional, organism-based
In short: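 PANC-1 subcutaneous xenografts in female BALB/c nude mice dosed orally for 30 days. Tumor tissue taken and stained by immunohistochemistry for Ki-67-positive cells, compared with vehicle.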

IC50 (PANC-1 [1]; PANC-1, 72 h): 4.13 µM
Activity [2]: Active
inhibition [3]: Dose-dependent effect
IC50 (BXPC-3 [5]; BXPC-3, 72 h): 8.27 µM
Activity [6]: Active
Activity [7]: Active
AUCt [8]: 3326.13 ng·mL·h
inhibition [9]: Active
IC50 (ASPC1; ASPC1, 72 h): 9.66 µM
IC50 [12]: 171 µM
Activity [14]: 1230%
IC50 (Histone deacetylase 5): > 200 µM
Kd [15]: 5.52 µM
IC50 (Histone deacetylase 8): > 200 µM
SMILES: O=C(NC(c1ccccc1)c1ccccc1)c1cc(-c2cc3ccccc3o2)nc2ccccc12
Activity (PANC-1 [1]): Dose-dependent effect
Activity (BXPC-3 [4]): Dose-dependent effect
Activity (BXPC-3 [5]): Dose-dependent effect
Activity (ASPC1): Dose-dependent effect
Activity [10]: Non-Toxic
Activity (PANC-1 [11]): Dose-dependent effect
Activity (PANC-1 [13]): Active
Activity (PANC-1 [16]): Active
